Screening data from PubChem.
TWEAK-Fn14 inh = inhibitors of TWEAK-Fn14 signaling, primary screen, luciferase reporter cells, uHTS; TWEAK-stimulated Fn14 reporter cells, luciferase luminescence, 8 h; actives 2% (n = 360,000); inhibition, % at 10 µM; AID 1159606, 2016; in the data active means inhibition above about 50%
Xi reactivation = activators of inactive X chromosome reactivation, primary screen, imaging, XiGFP fibroblasts, GFP high-content imaging, set 2. AID 743238, 2013. XiGFP mouse fibroblasts, % GFP-positive cells imaging, 3 d; cells co-treated with 5-aza-dC sensitizer; scaled so ellipticine positive control = 100%. actives 0.055% (n = 360,000). activation, % at 7.58 µM;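 active means mean normalized replicate activation at least 10% and every replicate at or above 10%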;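 further: 0% = median of on-plate neutral control wells and 100% = ellipticine 6 µM median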
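Material: SV40-immortalized XiGFP fibroblast cells, line 68-5-11 | Buffer or medium: DMEM containing 5-aza-dC | Dosing: One concentration, pinned | Times: 3 d treatment, 15 min room-temperature fixation | Controls: Ellipticine 6 µM positive control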
FN deposition inh = inhibitors of fibronectin matrix deposition, primary screen, AH1F cells, Alexa488-fibronectin fluorescence, plate reader | AH1F fibroblasts, overnight | inhibition, % at 12.6 µM | actives 0.086% (n = 350,000);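 active means mean inhibition across replicates of 30% or more, regardless of how many single replicates reach that level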;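 further: positive control wells lacked labelled fibronectin entirely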
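Assay system: AH1F fibroblasts / Quantity: 10000 cells per well / Medium: DMEM plus 2% serum, read in PBS / Reagent: labelled fibronectin 24 nM / Dosing: single dose, pinned / Times: 1 h cell attachment, overnight exposure to compound and label / Signal: fluorescence, ex 485 nm, em 525 nm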
TROY NFkB inh = inhibitors of TROY-driven NF-kB signaling, primary screen, Q293 LMP1-TROYcd cells, NF-kB luciferase, uHTS; Q293 LMP1-TROYcd NF-kB luciferase reporter, 4 h; inhibition, % at 10 µM; actives 0.98% (n = 360,000);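 active means compounds whose plate-normalised and pattern-corrected inhibition of the luciferase reporter signal at the single screening dose is 50% or more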
EWS-Fli inh = EWS/Fli-driven NR0B1 reporter inhibitors, primary screen, A673 cells, NR0B1 luciferase, luminescence, MLPCN library; inhibition, % at 12.6 µM; actives 0.67% (n = 350,000); viability-normalised;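 active means mean inhibition of at least 50% after viability correction, with every replicate also passing that limit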;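 further: firefly luciferase signal divided by Alamar Blue viability fluorescence both relative to DMSO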
LGR2 antag = inhibitors of bursicon-induced LGR2 CRE-luciferase signal, primary screen, cell-based, HEK293, CRE-luciferase reporter, bursicon stimulation | Drosophila bursicon receptor LGR2 (rickets) | bursicon-stimulated, 4 h | inhibition, % at 9.99 µM | actives 0.35% (n = 380,000);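 active means drop in luminescence signal, shown as inhibition above about 50% in the replicate tests, limit read from the data, passing the limit was not always enough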;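 further: agonist challenge used bursicon conditioned medium at about half maximal strength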
DNA binder FP = DNA binders by acridine orange displacement, dose response, counter-screen for EWS/Fli inhibitor project, biochemical, fluorescence polarization, cherry-pick; shares compounds with EWS-Fli inh; salmon sperm DNA acridine orange fluorescence polarization; AC35, µM (series often up to 68 µM), inactives show at the top dose activity change, negative = DNA binding; actives 2% (n = 640);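 active means fitted curve reaches a 35% signal fall AC35 below twice the sample's top valid tested dose, actives reach about 48 µM in these data; inactive means the rest, including activity in the rising direction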;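 further: lower polarization ratio signals compound binding to DNA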
* marks the source's active call; other numbers are inactive results; ? = inconclusive; / = not tested or not shown. Hits are enriched below; roughly 2.3% of the tested compounds scored in any of these assays.

SMILES	TWEAK-Fn14 inh	Xi reactivation	FN deposition inh	TROY NFkB inh	EWS-Fli inh	LGR2 antag	others
CCOC(=O)c1nn(-c2ccc(F)cc2)cc1O	36.9	-0.1	1.3	-27.3	1.4	-30.8
CO[C@H]1CN(C)C(=O)c2ccc(NC(=O)c3ccc(-c4ccccc4)cc3)cc2OC[C@H](C)NC[C@H]1C	/	-0.2	-11.3	/	82.8*	7.6	DNA binder FP=-14.5%
COc1ccc2oc(-c3ccccc3)cc(=O)c2c1	73.8*	/	/	4.9	60.3*	63.9*	DNA binder FP=-3.7%
COc1ccc(NC(=O)Nc2ccc3c(c2)CC(=O)N([C@H](C)CO)C[C@@H](C)[C@H](CN(C)Cc2ccc(C(=O)Nc4ccccc4N)cc2)O3)cc1	/	0.3	/	/	43.6	6.6
C[C@@H]1CN([C@@H](C)CO)C(=O)Cc2cc(NC(=O)Nc3ccc(F)cc3)ccc2O[C@@H]1CN(C)S(=O)(=O)c1ccc(F)cc1	/	-0.2	/	/	10.1	-14.6
O=C(NC[C@@H]1CC[C@@H]2[C@@H](CN2C(=O)CN2CCOCC2)O1)NC1CCCCC1	/	/	/	/	6.2	/
COc1ccc2c3c(n(C)c2c1)[C@@H](CO)N(C(C)=O)CC31CN(Cc2ccccc2OC)C1	/	0.3	/	/	-10.2	-13.1
COc1ccc(S(=O)(=O)Nc2ccc3c(c2)C(=O)N([C@@H](C)CO)C[C@@H](C)[C@@H](CN(C)C)OCCCC[C@H](C)O3)cc1	/	0.3	1.4	/	/	3.2
COc1ccc(C=C2C(=O)c3ccccc3C2=O)cc1O	-9.3	0.3	-2.7	42.9	4.2	-21.2
C[C@@H]1CCCCO[C@H](CN(C)Cc2ccc(C(F)(F)F)cc2)[C@H](C)CN([C@H](C)CO)C(=O)c2cc(NC(=O)CCCN(C)C)ccc2O1	/	0.0	/	/	66.6*	6.2	DNA binder FP=0.1%
C/C(=N\N(c1ccccc1)c1ccccc1)c1ccco1	1.4	0.0	/	3.3	58.5*	14.4	DNA binder FP=0.1%
COc1ccccc1-c1cnc2c(c1)C(=O)N([C@H](C)CO)C[C@@H](C)[C@@H](CN(C)Cc1cncnc1)O2	/	0.0	/	/	-10.6	-17.2
CO[C@@H]1CN(C)C(=O)c2ccc(NC(=O)Cc3ccccc3)cc2OC[C@@H](C)N(CC2CC2)C[C@H]1C	/	0.6	-3.0	/	/	7.5
COc1ccc(OC)c(/C=C/c2ccnc3ccccc23)c1	39.5	0.4	-1.0	-10.5	70.4*	-2.8	DNA binder FP=-14.3%
C[C@@H]1CCCCO[C@H](CN(C)S(C)(=O)=O)[C@@H](C)CN([C@@H](C)CO)C(=O)c2cc(NC(=O)Nc3ccc(F)cc3)ccc2O1	/	0.0	/	/	-2.5	-16.2
COC(=O)C[C@H]1CC[C@@H]2[C@H](COc3ccc(NC(=O)Nc4cccc(Cl)c4)cc3C(=O)N2C)O1	/	0.3	-5.4	/	60.2*	27.0	DNA binder FP=-3.7%
O=C1C(=O)N(CCS(=O)(=O)c2ccccc2)c2ccccc21	13.5	0.0	-2.9	12.4	61.0*	14.8	DNA binder FP=-9.9%
C[C@@H]1CCCCO[C@H](CN(C)Cc2ccc(C(=O)Nc3ccccc3N)cc2)[C@@H](C)CN([C@@H](C)CO)C(=O)c2cc(NS(=O)(=O)c3ccc(Cl)cc3)ccc2O1	/	0.6	-4.5	/	58.8*	6.2	DNA binder FP=-8.0%
Cc1occc1-c1n[nH]c(=S)n1C	2.2	0.0	-4.4	4.7	75.2*	/	DNA binder FP=-6.6%
O=C(CNC(=O)Cc1ccccc1)N=Nc1c(O)n(Cc2ccc3c(c2)OCO3)c2ccccc12	0.2	0.0	4.2	2.5	66.1*	-13.8	DNA binder FP=-7.0%
CCC(C)(C)NC(=O)/C=C/c1cnc2ccccc2n1	23.3	0.2	8.2	-58.4	-32.8	-43.6
COc1ccc2cc(C(N)=O)/c(=N\NC(=O)c3ccccc3)oc2c1	89.2*	0.0	1.9	58.2*	70.9*	?	DNA binder FP=-16.0%
C[C@@H]1CN([C@@H](C)CO)C(=O)c2cc(-c3ccc(F)cc3)cnc2O[C@@H]1CN(C)C(=O)c1ccncc1	/	-0.5	/	/	-1.8	8.5
Nc1nc(N)c(-c2cccc(C(F)(F)F)c2)c(Cc2cccc(C(F)(F)F)c2)n1	24.4	0.2	-4.1	9.7	57.5*	4.7	DNA binder FP=-3.2%
Oc1cccc(-c2nnc(-c3cccc(O)c3)nn2)c1	84.5*	0.0	/	26.9	72.2*	83.6*	DNA binder FP=-9.9%
SMILES	TWEAK-Fn14 inh	Xi reactivation	FN deposition inh	TROY NFkB inh	EWS-Fli inh	LGR2 antag	others
CN1c2ccc(Br)cc2[C@@H]2[C@@H](CCN2C(=O)CN2CCOCC2)[C@H]1CO	/	0.1	-18.7	/	-18.1	10.6
O=C(Nc1ccccc1F)c1nc[nH]c1C(=O)NCc1ccccc1	-3.3	-0.1	-18.1	7.5	2.2	-1.1
CCc1ccc(/C=C2\SC(=S)N(CCCC(=O)NC3=NCCS3)C2=O)cc1	91.7*	0.2	-1.7	77.1*	76.8*	0.7	DNA binder FP=0.8%
Cc1ccccc1Cn1c(=O)n(CCCC(=O)NCc2ccco2)c(=O)c2sccc21	3.9	/	7.9	11.1	/	/
Cc1nc(N)nc(N)c1CCCc1ccc(Cl)c(Cl)c1	-54.5	0.5	-8.5	-34.7	74.6*	18.7	DNA binder FP=-18.8%
C[C@H](CO)N1C[C@H](C)[C@H](CN(C)Cc2ccc(Oc3ccccc3)cc2)Oc2ccc(NC(=O)CCCCCC(=O)Nc3ccccc3N)cc2CC1=O	/	1.1	/	/	60.5*	0.9	DNA binder FP=-12.0%
Cc1csc(NC(=O)CCc2c(C)nc3cc(-c4ccc(Cl)cc4)nn3c2C)n1	62.3*	0.4	-1.0	30.0	56.2*	-74.3	DNA binder FP=-7.7%
Cc1nn(-c2ccccc2)c(C)c1NC(=O)COc1ccccc1C#N	-8.5	0.2	-86.0	-6.4	-1.9	-3.8
CCOc1ccc(N=Cc2c(O)c3ccccc3oc2=O)cc1	5.5	1.9	11.2	28.7	/	-40.7
COc1ccc(NC(=O)Nc2ccc3c(c2)CC(=O)N([C@@H](C)CO)C[C@@H](C)[C@H](CN(C)S(C)(=O)=O)O3)cc1	/	0.1	/	/	/	19.4
C[C@@H]1CN([C@@H](C)CO)C(=O)c2cc(NC(=O)c3ccncc3)ccc2O[C@@H](C)CCCCO[C@@H]1CN(C)C(=O)Nc1cccc2ccccc12	/	-0.2	/	/	-30.5	4.6
COc1ccc(C(=O)Nc2cnccn2)cc1[N+](=O)[O-]	6.3	0.2	3.9	-2.3	-3.0	13.4
COc1cc(OC)cc(-c2cc3nc(C)c(CCC(=O)NCc4ccccc4)c(C)n3n2)c1	66.2*	2.9	-0.1	46.3	57.4*	-12.4	DNA binder FP=-8.7%
Cc1ccc(S(=O)(=O)N(C)C[C@@H]2Oc3ccc(NC(=O)CCC(F)(F)F)cc3CC(=O)N([C@@H](C)CO)C[C@@H]2C)cc1	0.4	-0.7	4.7	31.0	66.1*	-13.8
Cc1[nH][nH]c(=O)c1C(c1c(C)[nH][nH]c1=O)c1cn(Cc2ccc(F)cc2)c2ccccc12	14.5	/	/	14.6	/	/
CN(C)c1ccc(C=C2SC(=S)NC2=O)cc1	-24.5	0.0	-6.7	-30.8	-85.6	-62.4
